In the library only some 3.7% were active in any assay of this set; here they are far more common.
DENV2 CPE = inhibitors of DENV2 cytopathic effect. DENV2-infected cells, cytopathic effect rescue, plate reader. CPE inhibition, % at 9.99 µM. 350,000 compounds, 1.7% hits. AID 651640; in the data active means CPE inhibition above about 20%, passing the limit was not always enough; inconclusive means no clear call, values can overlap the other calls; tested in BHK-21 cells;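 further: 0% = median of neutral control wells and 100% = median of positive control wells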
FGF22 binding = binders of recombinant human FGF22 by thermal shift; activity (Tm shift, normalised), % at 9.99 µM; 340,000 compounds, 1.5% hits; SYPRO orange fluorescence; percent of sucrose octasulfate shift, DMSO zero; Q9HCT0;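 active means mean Tm shift, scaled 0 neutral to 100 positive control, at about 1.3% or above, every replicate too, limit read from the data; inconclusive means no clear call, values can overlap the other calls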
Target sequence (Q9HCT0 whole entry, looked up): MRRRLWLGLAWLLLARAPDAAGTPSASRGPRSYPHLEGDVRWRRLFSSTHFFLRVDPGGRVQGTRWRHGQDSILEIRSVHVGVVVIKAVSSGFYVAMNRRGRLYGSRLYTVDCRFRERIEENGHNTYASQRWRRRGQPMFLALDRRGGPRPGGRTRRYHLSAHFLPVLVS
CFTR F508del cor = correctors of CFTR F508del function in bronchial epithelial cells; CFBE cells, YFP halide quenching; stimulated with forskolin plus potentiator P3; % fluorescence drop versus neutral controls; AID 720511; 350,000 compounds, 0.36% hits; activity (quench increase), % at 7.58 µM;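 active means mean added fluorescence quench of at least 8% versus neutral control, with both replicates also reaching 8%; inconclusive means only one of the mean or replicate conditions met; inactive means mean below 8% and not both replicates reaching 8%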;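 further: cells transiently co-express mutant CFTR-F508del with the halide-sensitive YFP; corrector assay measuring rescue of mutant channel to the surface after 24 h compound exposure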
E-sel inducer = induces E-selectin expression in human endothelial cells; P16581; HUVEC E-selectin immunofluorescence imaging; normalized: neutral wells 0, TNF-alpha wells 100; activation, % at 7.58 µM; 260,000 compounds, 0.37% hits; AID 686992;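 active means mean E-selectin-positive cell signal at least 10% of the positive control, reached in at least 60% of replicates, without over 20% cell loss; inconclusive means no rule given, readout overlaps actives, possibly toxicity-flagged; inactive means the rest, including those meeting only one limit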
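Test system: HUVEC; input: 3,000 HUVEC/well; measured by: immunofluorescence imaging; read-out: % PE-positive cells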
ERAP1 HTS inh = ERAP1 (human) enzyme inhibition; Q9NZ08; 340,000 compounds, 0.15% hits; inhibition, % at 10.7 µM; recombinant ERAP1, Leu-AMC fluorescence, 60 min;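 active means mean replicate inhibition of at least 30%, or all replicates individually reaching that 30% level; inactive means mean below 30% and not every replicate reaching it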;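 further: 0% = neutral control wells and 100% = L-leucinethiol positive control wells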
An asterisk follows results filed as active; u = inconclusive; x = no result shown.

SMILES	DENV2 CPE	FGF22 binding	CFTR F508del cor	E-sel inducer	ERAP1 HTS inh
OC(c1ccccc1)c1ccncc1 (stereo not drawn)	u	0.0	0.0	0.0	2.1
CC(C)=CCC/C(C)=C/C(N)=O	-6.4	-0.1	0.6	0.4	0.5
CCn1nc(CC(=O)O)c2ccccc2c1=O	5.0	43.7*	0.5	185.1*	0.4
Cc1noc(C)c1NC(=O)Nc1ccc2c(c1)C(=O)N([C@H](C)CO)C[C@H](C)[C@@H](CN(C)S(=O)(=O)c1ccc(Cl)cc1)OCCCC[C@H](C)O2	-2.3	-0.3	1.3	0.0	3.1
CCCC#Cc1ccc2c(c1)O[C@@H](CN(C)C(=O)c1ccncc1)[C@H](C)CN([C@@H](C)CO)S2(=O)=O	1.3	0.1	1.0	118.2*	-1.5
Cc1cccc(CC(=O)c2c[nH]c3ccccc23)c1	-4.3	0.0	1.8	74.6*	x
Cc1nc2ccccc2n1CC(O)COc1ccccc1Cl (stereo not drawn)	-2.9	-0.1	-2.7	x	-2.4
COCC(=O)N1C[C@H](C)[C@@H](OC)CN(C)C(=O)c2ccc(NC(=O)c3ccc(F)cc3)cc2OC[C@@H]1C	9.1	0.0	-0.3	0.2	4.0
COc1ccc(OC)c(N=Nc2c(O)c3ccccc3[nH]c2=O)c1	-2.6	43.3*	-1.6	0.0	-0.3
CC(C)(C)OC(=O)N1CCC(NC(=O)c2[nH]cnc2C(=O)Nc2ccccc2)CC1	-4.8	0.0	-1.4	0.1	15.3
CC(=NNS(=O)(=O)c1cccc([N+](=O)[O-])c1)c1ccc(-n2ccnc2)cc1	3.0	0.0	0.1	-0.4	6.7
Cc1noc(C)c1NC(=O)N(C)C[C@@H]1Oc2ccc(NC(=O)NC3CCCCC3)cc2C(=O)N([C@@H](C)CO)C[C@H]1C	8.5	0.0	1.6	0.0	9.0
COC(=O)[C@]1(Cc2ccccc2)N[C@H](CN(C)C(=O)c2ccccc2)[C@@H]2C(=O)N(Cc3ccccc3)C(=O)[C@@H]21	7.4	43.1*	1.3	0.5	0.1
COc1ccc([C@@H]2CC=C(C(=O)O)[C@H](c3cccc(Cl)c3)N2S(=O)(=O)c2ccc(C)cc2)cc1OC	-9.6	-0.2	-0.7	0.5	6.1
COC(=O)C1=C(C)N(Cc2ccccc2C(F)(F)F)C(=NCc2ccccc2)NC1CCc1ccccc1 (stereo not drawn)	90.7*	0.0	3.8	2.1	-6.8
CCc1nc2ccccc2c(C(=O)Oc2ccc(C(=O)OC)cc2)c1C	7.7	43.9*	1.1	x	-3.7
Clc1cc(Br)ccc1OCCCn1ccnc1	36.6*	0.0	x	x	-1.5
CNC[C@@H]1OCCCC[C@@H](C)Oc2ccc(NS(C)(=O)=O)cc2C(=O)N([C@@H](C)CO)C[C@H]1C	x	x	-2.1	-0.7	x
C[C@H]1CN([C@@H](C)CO)C(=O)c2cccc(NC(=O)c3cnccn3)c2O[C@H]1CN(C)C(=O)Nc1ccc(C(F)(F)F)cc1	8.2	0.2	-1.5	x	-0.4
O=C(Nc1ccn(CCCNC2CCN(Cc3ccccc3)CC2)c(=O)n1)OCc1ccccc1	3.0	-0.2	9.0*	-0.7	x
C[C@H]1CCCCO[C@@H](CN(C)C(=O)C2CCCCC2)[C@@H](C)CN([C@@H](C)CO)C(=O)c2cc(NC(=O)c3ccncc3)ccc2O1	u	0.0	-0.1	0.9	1.0
CSc1ccc(C(=O)C2CCCN(C(=O)c3cccnc3SC)C2)cc1 (stereo not drawn)	-2.8	-0.1	1.8	-0.5	0.8
CNC[C@@H]1Oc2ccc(NC(=O)Nc3ccccc3)cc2C(=O)N([C@H](C)CO)C[C@H]1C	6.5	-0.1	-2.3	-2.4	-0.1
C[C@@H]1CCCCO[C@H](CN(C)Cc2ccccc2)[C@H](C)CN([C@H](C)CO)C(=O)c2cc(NC(=O)CCC(F)(F)F)ccc2O1	37.3*	0.0	2.2	-0.1	-1.2
C[C@@H]1CN([C@@H](C)CO)C(=O)c2cc(NC(=O)Cc3ccccc3)ccc2O[C@@H](C)CCCCO[C@H]1CN(C)C(=O)c1ccncc1	-10.5	0.0	1.6	x	-5.9
Cc1noc(C)c1NC(=O)Nc1ccc2c(c1)C(=O)N([C@H](C)CO)C[C@H](C)[C@@H](CN(C)S(=O)(=O)c1cn(C)cn1)OCCCC[C@H](C)O2	-4.1	-0.7	-1.0	0.1	1.2
COC(=O)[C@]12C[C@H](CC(=O)N3CCC(c4ccccc4)CC3)C(=O)N(Cc3ccccc3)C1=C[C@H](C1CCCC1)O[C@@H]2C	45.4*	-0.3	3.6	-0.4	-3.4

Assay outcomes: PubChem BioAssay, Broad Institute
